In ChEMBL document CHEMBL1147015, “Design and synthesis of selective, high-affinity inhibitors of human cytochrome P450 2J2” (Bioorg Med Chem Lett, 2006):

Experiments:
Cytochrome P450 2J2 = molecular target: T1, Cytochrome P450 2J2 (Homo sapiens, UniProt P51589); experiment: Inhibition of human recombinant CYP2J2 expressed in baculovirus-infected Sf9 insect cells
T1 sequence (P51589 whole entry): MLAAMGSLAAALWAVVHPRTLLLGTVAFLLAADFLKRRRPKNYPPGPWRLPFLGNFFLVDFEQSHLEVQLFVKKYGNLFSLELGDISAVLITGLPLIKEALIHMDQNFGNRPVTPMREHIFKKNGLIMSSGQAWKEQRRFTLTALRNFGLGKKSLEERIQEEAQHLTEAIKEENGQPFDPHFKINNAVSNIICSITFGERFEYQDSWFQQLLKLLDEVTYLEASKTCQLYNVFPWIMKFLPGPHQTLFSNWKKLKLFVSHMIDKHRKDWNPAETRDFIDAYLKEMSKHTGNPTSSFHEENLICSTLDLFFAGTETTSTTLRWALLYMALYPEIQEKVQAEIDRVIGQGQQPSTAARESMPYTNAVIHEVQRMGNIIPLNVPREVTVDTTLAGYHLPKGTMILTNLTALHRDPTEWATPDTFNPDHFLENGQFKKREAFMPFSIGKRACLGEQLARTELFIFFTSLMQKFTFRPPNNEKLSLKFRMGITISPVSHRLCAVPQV
Outline: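 Ebastine hydroxylation used as the read-out. Ebastine (0.5 μM) plus inhibitor incubated at 37 °C for 2 or 4 min with Sf9 microsomes (1 nM CYP2J2) in 0.1 M phosphate buffer pH 7.4, 0.1 mM EDTA and NADPH-generating system. Stopped with cold CH3CN/CH3COOH (10:1); protein spun out; supernatant analysed by HPLC on C18. IC50 determined.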

Cytochrome P450 3A4 = Cytochrome P450 3A4 (Homo sapiens, UniProt P08684); experiment: Inhibition of human recombinant CYP3A4; format: ADME
Cytochrome P450 2B6 = molecular target: T2, Cytochrome P450 2B6 (Homo sapiens, UniProt P20813); experiment: Inhibition of human recombinant CYP2B6; format: ADME
T2 sequence (P20813 whole entry): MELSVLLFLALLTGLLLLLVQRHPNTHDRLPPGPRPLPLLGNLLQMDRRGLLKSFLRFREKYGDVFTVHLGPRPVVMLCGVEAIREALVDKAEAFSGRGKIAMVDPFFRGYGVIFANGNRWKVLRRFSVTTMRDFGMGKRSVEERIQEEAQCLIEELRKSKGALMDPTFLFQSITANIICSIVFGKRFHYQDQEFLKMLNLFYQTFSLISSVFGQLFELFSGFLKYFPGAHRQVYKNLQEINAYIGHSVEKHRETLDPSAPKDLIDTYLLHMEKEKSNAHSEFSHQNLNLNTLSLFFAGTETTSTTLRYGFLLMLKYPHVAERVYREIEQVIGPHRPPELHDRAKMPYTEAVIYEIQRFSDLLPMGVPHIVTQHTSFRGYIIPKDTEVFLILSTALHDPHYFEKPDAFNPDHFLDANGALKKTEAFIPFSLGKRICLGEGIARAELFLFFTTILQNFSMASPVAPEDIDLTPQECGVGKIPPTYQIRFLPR

Cytochrome P450 2C8 = molecular target: T3, Cytochrome P450 2C8 (Homo sapiens, UniProt P10632); experiment: Inhibition of human recombinant CYP2C8; format: ADME
T3 sequence (P10632 whole entry): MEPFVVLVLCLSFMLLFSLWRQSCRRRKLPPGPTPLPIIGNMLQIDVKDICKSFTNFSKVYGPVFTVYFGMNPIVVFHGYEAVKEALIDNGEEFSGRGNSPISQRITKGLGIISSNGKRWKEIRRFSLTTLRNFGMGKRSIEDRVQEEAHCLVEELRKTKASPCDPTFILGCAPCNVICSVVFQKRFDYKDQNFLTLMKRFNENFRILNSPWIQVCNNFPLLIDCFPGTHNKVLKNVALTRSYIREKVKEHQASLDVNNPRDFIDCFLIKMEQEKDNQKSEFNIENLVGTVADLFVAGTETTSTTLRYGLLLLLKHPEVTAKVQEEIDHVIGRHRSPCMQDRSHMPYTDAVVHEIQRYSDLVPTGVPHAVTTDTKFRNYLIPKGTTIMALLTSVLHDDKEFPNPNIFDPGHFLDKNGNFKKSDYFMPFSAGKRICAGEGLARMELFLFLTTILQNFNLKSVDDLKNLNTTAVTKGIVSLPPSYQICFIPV

Cytochrome P450 2C9 = Cytochrome P450 2C9 (Homo sapiens, UniProt P11712); experiment: Inhibition of human recombinant CYP2C9; format: ADME
Cytochrome P450 2C9, sequence (P11712 whole entry): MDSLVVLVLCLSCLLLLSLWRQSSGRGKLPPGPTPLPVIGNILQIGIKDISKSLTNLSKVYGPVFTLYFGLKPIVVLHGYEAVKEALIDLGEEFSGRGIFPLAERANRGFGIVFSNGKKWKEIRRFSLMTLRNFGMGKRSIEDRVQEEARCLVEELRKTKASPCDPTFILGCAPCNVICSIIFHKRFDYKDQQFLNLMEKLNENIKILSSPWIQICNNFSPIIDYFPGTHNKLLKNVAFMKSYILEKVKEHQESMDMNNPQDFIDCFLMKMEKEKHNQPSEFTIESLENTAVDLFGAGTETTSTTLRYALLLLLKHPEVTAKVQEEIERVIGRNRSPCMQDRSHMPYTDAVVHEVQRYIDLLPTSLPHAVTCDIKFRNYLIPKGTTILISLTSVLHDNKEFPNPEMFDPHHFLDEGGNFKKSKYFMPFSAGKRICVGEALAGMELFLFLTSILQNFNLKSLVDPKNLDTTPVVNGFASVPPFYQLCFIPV

Cytochrome P450 3A4, sequence (P08684 whole entry): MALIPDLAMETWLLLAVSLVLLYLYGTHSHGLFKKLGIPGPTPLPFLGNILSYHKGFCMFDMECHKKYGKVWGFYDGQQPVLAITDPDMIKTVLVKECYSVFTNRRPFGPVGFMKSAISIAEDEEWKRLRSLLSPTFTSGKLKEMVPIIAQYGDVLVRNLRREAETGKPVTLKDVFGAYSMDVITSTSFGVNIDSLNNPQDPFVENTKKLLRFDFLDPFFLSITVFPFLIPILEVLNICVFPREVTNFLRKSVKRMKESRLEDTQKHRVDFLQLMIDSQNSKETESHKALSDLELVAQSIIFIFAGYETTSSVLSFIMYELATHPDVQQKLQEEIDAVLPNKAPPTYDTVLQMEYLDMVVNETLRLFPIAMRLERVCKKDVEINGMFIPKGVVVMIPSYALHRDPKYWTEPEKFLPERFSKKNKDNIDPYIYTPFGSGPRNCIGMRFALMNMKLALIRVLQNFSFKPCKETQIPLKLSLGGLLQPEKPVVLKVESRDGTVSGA

Row | SMILES | IC50 (Cytochrome P450 2J2) [nM] | also measured
1 | Cc1ccc(C(=O)CCCN2CCC(C(O)(c3ccccc3)c3ccccc3)CC2)cc1 | 700 | 
2 | C=CCc1ccc(C(=O)CCCN2CCC(C(O)(c3ccccc3)c3ccccc3)CC2)cc1 | 400 | IC50 (Cytochrome P450 3A4): 5500 nM; IC50 (Cytochrome P450 2B6): 21000 nM; IC50 (Cytochrome P450 2C8): > 100000 nM; IC50 (Cytochrome P450 2C9): 21000 nM
3 | O=C(CCCN1CCC(C(O)(c2ccccc2)c2ccccc2)CC1)c1ccc(CCCO)cc1 | 1900 | 
4 | O=C(CCCN1CCC(C(O)(c2ccccc2)c2ccccc2)CC1)c1ccc(CC(F)F)cc1 | 2200 | 
5 | O=C(CCCN1CCC(C(O)(c2ccccc2)c2ccccc2)CC1)c1ccc(CCO)cc1 | 1300 | 
6 | CCc1ccc(C(=O)CCCN2CCC(C(O)(c3ccccc3)c3ccccc3)CC2)cc1 | 600 | 
7 | CCCc1ccc(C(=O)CCCN2CCC(C(O)(c3ccccc3)c3ccccc3)CC2)cc1 | 400 | IC50 (Cytochrome P450 3A4): 7900 nM; IC50 (Cytochrome P450 2B6): 28000 nM; IC50 (Cytochrome P450 2C8): > 100000 nM; Ki (Cytochrome P450 2J2): 160 nM; IC50 (Cytochrome P450 2C9): 26000 nM
8 | CC(=O)OCCCc1ccc(C(=O)CCCN2CCC(C(O)(c3ccccc3)c3ccccc3)CC2)cc1 | 2500 | 

Now from value to compound, other results behind:

Row | IC50 (Cytochrome P450 2J2) [nM] | SMILES | also measured
9 | 6700 | O=C(CCCN1CCC(C(O)(c2ccccc2)c2ccccc2)CC1)c1ccc2c(c1)OCO2 | 
10 | 700 | CCCCc1ccc(C(=O)CCCN2CCC(C(O)(c3ccccc3)c3ccccc3)CC2)cc1 | 
11 | 700 | CC(C)(C)c1ccc(C(=O)CCCN2CCC(C(O)(c3ccccc3)c3ccccc3)CC2)cc1 [TERFENADONE] | 
12 | 4200 | O=C(CCCN1CCC(C(O)(c2ccccc2)c2ccccc2)CC1)c1ccc(Br)cc1 | 
13 | 7600 | COc1ccc(C(=O)CCCN2CCC(C(O)(c3ccccc3)c3ccccc3)CC2)cc1 | 
